Consider eight compounds from ChEMBL document CHEMBL3414523, “FimH antagonists: bioisosteres to improve the in vitro and in vivo PK/PD profile” (J Med Chem, 2015).

Each structure is given as a SMILES string. ≈ marks a conversion by molar mass, not a printed value.

The nature of data set [1]: physchem. Conditions: octanol/water, pH 7.4.
A short description of data set [2]: Displacement of fluorescently labeled 3'-chloro-N-(2-(3-(3',6'-dihydroxy-3-oxo-3H-spiro[isobenzofuran-1,9'-xanthene]-5-yl)thioureido)ethyl)-4'-((2R,3S,4S,5S,6R)-3,4,5-trihydroxy-6-(hydroxymethyl)tetrahydro-2H-pyran-2-yloxy)biphenyl-4-carboxamide from Escherichia coli recombinant 6-His-tagged FimH CRD expressed in Escherichia coli HM125 after 24 hrs by fluorescence polarization assay. An outline of the steps:
(§1)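 Competitive fluorescence polarization with His6-tagged FimH CRD (thrombin cleavage site) and fixed fluorescent reporter ligand, 24 h incubation to reach equilibrium; polarized excitation 485 nm, emission 528 nm on a plate reader. IC50 from four-parameter nonlinear least-squares fit, converted to KD by a modified Cheng–Prusoff equation accounting for ligand depletion.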

Data set [3] in a line: Apparent permeability across apical to basolateral side in human Caco2 cells by LC/MS analysis. Conditions: Caco-2.
Data set [4] is described as follows: physchem. Conditions: buffer, pH 7.4.
Data set [5] in a line: Apparent permeability across basolateral to apical side in human Caco2 cells by LC/MS analysis. Conditions: Caco-2.
Data set [6] is described as follows: Dissociation constant, pKa of the compound by NMR spectroscopy. It is filed as physicochemical.
Data set [7] is described as follows: Kinetic solubility of the compound at 0.1 to 0.5 mM at pH 6.51 after 15 hrs by UV/Vis spectrophotometry. Type of data set: physicochemical. The conditions noted are these: buffer, read-out: Kinetic_solubility.
A short description of data set [8]: Half life in rat liver microsomes at 2 uM after 10 mins by LC/MS/MS analysis in presence of NADPH. Type of data set: ADME.
Data set [9] can be described thus: Binding affinity to Escherichia coli recombinant 6-His-tagged FimH CRD expressed in Escherichia coli HM125 after 24 hrs by competitive fluorescence polarization assay. An outline of the steps:
as §1

Data set [10] relates to Mus musculus. As to the kind of experiment: Half life in C3H/HeN mouse at 50 mg/kg, iv. Type of data set: ADME, organism-based. Further details: dose 50 mg/kg, route intravenous. The conditions noted are these: in vivo.
Data set [11] is described as follows: Cmax in urine of C3H/HeN mouse at 50 mg/kg, iv. It is filed as ADME, organism-based. Further details: dose 50 mg/kg, route intravenous.
A short description of data set [12]: Plasma protein binding in human by equilibrium dialysis method. It is filed as ADME, cell-free. Conditions: read-out: PPB (converted).
Data set [13] has as its system Mus musculus. Description: Volume of distribution in C3H/HeN mouse at 50 mg/kg, iv. The conditions noted are these: in vivo. Details: dose 50 mg/kg, route intravenous. Type of data set: ADME, organism-based.
Data set [14] is described as follows: AUC (0 to infinity) in C3H/HeN mouse at 50 mg/kg, iv. Type of data set: ADME, organism-based. Further details: time infinity, dose 50 mg/kg, route intravenous. Conditions: plasma.
Data set [15] can be described thus: Half life in rat liver microsomes at 2 uM after 10 mins by LC/MS/MS analysis. The conditions noted are these: liver microsomes.
The subject of data set [16] is Mus musculus. Description: Total clearance in C3H/HeN mouse at 50 mg/kg, iv. Type of data set: ADME, organism-based. Further details: dose 50 mg/kg, route intravenous. Conditions: in vivo.
A short description of data set [17]: Initial plasma concentration in C3H/HeN mouse at 50 mg/kg, iv. It is filed as ADME, organism-based. Further details: dose 50 mg/kg, route intravenous.
Data set [18] is described as follows: Displacement of n-heptyl 2-deoxy-alpha-D-mannopyranoside from Escherichia coli recombinant 6-His-tagged FimH CRD expressed in Escherichia coli HM125 after 20 mins by isothermal titration calorimetry.
Data set [19] is described as follows: Kinetic solubility of the compound at 0.1 to 0.5 mM at pH 6.61 after 15 hrs by UV/Vis spectrophotometry. Conditions: buffer, read-out: Kinetic_solubility. Type of data set: physicochemical.
Data set [20] can be described thus: Effective permeability coefficient, log Pe after 16 hrs by PAMPA. It is filed as ADME.
A short description of data set [21]: Binding affinity to Escherichia coli recombinant 6-His-tagged FimH CRD expressed in Escherichia coli HM125 by isothermal titration calorimetry.
A short description of data set [22]: Kinetic solubility of the compound at 0.1 to 0.5 mM at pH 7.6 after 15 hrs by UV/Vis spectrophotometry. Type of data set: physicochemical. The conditions noted are these: buffer, read-out: Kinetic_solubility.

As to `NC(=O)c1ccc(-c2ccc(O[C@H]3O[C@H](CO)[C@@H](O)[C@H](O)[C@@H]3O)cc2)cc1`, the logD at 2 h, 1 µM in the data set “physchem [1]” is 0.5. Besides, the Kd in data set [2] was 2.8 nM. For the same compound, in data set [3], the Papp A→B was 0.12 ×10⁻⁶ cm/s. For the same compound, the solubility kinetic at 15 h, 500 µM in the data set “physchem [4]” is 12 µg/mL (≈ 32 µM). Moreover, the Papp B→A in [5] worked out at 0.61 ×10⁻⁶ cm/s.

For `OC[C@H]1O[C@H](Oc2ccc(-c3ccc(-c4nnn[nH]4)cc3)cc2)[C@@H](O)[C@@H](O)[C@@H]1O`, in [6], the pKa came to 3.7. In data set [2], the Kd was found to be 5.7 nM.

For the compound `COC(=O)c1ccc(-c2ccc(O[C@H]3O[C@H](CO)[C@@H](O)[C@H](O)[C@@H]3O)cc2)cc1`, in data set [7], the solubility kinetic at 15 h came to 33.8 µg/mL (≈ 86.6 µM). Further, in the data set “physchem [1]”, the logD at 2 h, 1 µM came to 2.14. For the same compound, the Kd in data set [2] came to 3.6 nM. In [3], the Papp A→B came to 4.23 ×10⁻⁶ cm/s. Further, the half-life at 2 µM in data set [8] was found to be 1 min.

As for `O=C(NCCNC(=S)Nc1ccc2c(c1)C(=O)OC21c2ccc(O)cc2Oc2cc(O)ccc21)c1ccc(-c2ccc(O[C@H]3O[C@H](CO)[C@@H](O)[C@H](O)[C@@H]3O)c(Cl)c2)cc1`, the Kd in data set [9] is 1.7 nM.

In the case of `O=C(c1ccc(-c2ccc(O[C@H]3O[C@H](CO)[C@@H](O)[C@H](O)[C@@H]3O)cc2)cc1)N1CCOCC1`, the t1/2 in the data set on Mus musculus [10] came out at 24 min. In addition, in [11], the peak level (Cmax) was 4610 µg/mL. Moreover, the fraction unbound in data set [12] is 0.52. In the data set with Mus musculus [13], this compound gave a Vz of 28.3 mL. Besides, the logD at 2 h, 1 µM in the data set “physchem [1]” is 0.2. Besides, the Kd in data set [2] is 3 nM; in data set [18], 5 nM. In [14], this compound showed an AUC(0-inf) of 25300 ng·h/mL. In addition, the Papp A→B in data set [3] is 0.18 ×10⁻⁶ cm/s. The compound further came in with a solubility kinetic at 15 h, 500 µM in “physchem [4]” greater than 250 µg/mL. This compound also yielded a half-life at 10 min, 2 µM in data set [15] greater than 60 min. In the data set with Mus musculus [16], this compound displayed a CL of 49.4 mL/h. Besides, the Papp B→A in data set [5] turned out to be 1.3 ×10⁻⁶ cm/s. This compound also yielded a C0 in data set [17] of 110 µg/mL.

As for `O=C(O)c1ccc(-c2ccc(O[C@H]3O[C@H](CO)[C@@H](O)[C@H](O)[C@@H]3O)cc2)cc1`, the solubility kinetic at 15 h in [19] was greater than 3000 µg/mL. Moreover, in the data set with Mus musculus [10], the t1/2 worked out at 19.8 min. In addition, in data set [11], the highest concentration (Cmax) was found to be 300 µg/mL. Moreover, in data set [20], the “log Pe” value was “impermeable”. The compound further returned a Vz in the data set with Mus musculus [13] of 25.2 mL. For the same compound, the logD at 2 h, 1 µM in “physchem [1]” is less than -1.5. Also, the Kd was determined as 17.9 nM in data set [2] and 15 nM in data set [21]. Moreover, the AUC(0-inf) in [14] turned out to be 23500 ng·h/mL. This compound showed a half-life at 10 min, 2 µM in data set [15] greater than 60 min. Further, the CL with Mus musculus [16] came out at 53.1 mL/h. Also, in [17], the C0 came out at 40 µg/mL.

On to `N#Cc1ccc(-c2ccc(O[C@H]3O[C@H](CO)[C@@H](O)[C@H](O)[C@@H]3O)cc2)cc1`, for which the solubility kinetic at 15 h in [22] worked out at 186 µg/mL (≈ 520 µM). Further, in data set [12], the fraction unbound was 0.01. The logD at 2 h, 1 µM in “physchem [1]” was 1.4. Also, the Kd in data set [2] stood at 2 nM; in [18], 2.8 nM. Further, the Papp A→B in data set [3] stood at 2 ×10⁻⁶ cm/s. Also, the half-life at 10 min, 2 µM in [15] was greater than 60 min. The Papp B→A in data set [5] amounted to 13.2 ×10⁻⁶ cm/s.

In turn, `OC[C@H]1O[C@H](Oc2ccc(-c3cc(F)c(O)c(F)c3)cc2)[C@@H](O)[C@@H](O)[C@@H]1O` showed a pKa in data set [6] of 6.5. Besides, the logD at 2 h, 1 µM in the data set “physchem [1]” is 1.1. The Kd in [2] stood at 3.7 nM. Moreover, the Papp A→B in data set [3] came out at 0.4 ×10⁻⁶ cm/s. In addition, the solubility kinetic at 15 h, 500 µM in the data set “physchem [4]” was greater than 150 µg/mL. The Papp B→A in [5] was determined as 1.9 ×10⁻⁶ cm/s.
